# Assay results from the RNAGym collection of RNA variant scans (doi:10.1126/science.aae0568).
# This sample holds only a part of the variants without activity.
# B1: tRNA (parent)
# chain: GUUCCGUUGGCGUAAUGGUAACGCGUCUCCCUCCUAAGGAGAAGACUGCGGGUUCGAGUCCCGUACGGAACG
# Variants of: B1
# Assay: yeast fitness relative to wild type (ratio to wild type); higher = fitter; tRNA-Arg(CCU), competitive growth, 37 C, YPD
# Method in brief: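 Genotype frequency changes were the basis for Darwinian fitness relative to wild type. The frequencies came from 100-nucleotide paired-end sequencing of gene amplicons from the start population and each end population of pooled yeast strains with tRNA-Arg(CCU) gene variants at the native locus. Competition ran in YPD at 37°C for 24 hours in six replicates, genotypes needed ≥ 100 starting reads, and estimates < 0.5 were set to 0.5.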
row,Variant,yeast fitness
1,GUUCCGUAGGCGUAAUGGUAACGCCUCUCCCUCCUACGGAGAAGACUGCGGGUUCGAGUCCCGUCCGGAACG,≤ 0.5
2,GUUCCGUAGCUGUAAUGGUAACGUGUCUCCCUCCUAAGGAGCAGACCGCGGGUUCGAGUCCCGUACGGAACG,0.777
3,GUUCCGUAGACGUAAUGGUAACGCGUCUCCCUCCUAAGGAGACGACUGCGGGUUCGAGUCCCGUACGGAACG,0.646
4,GUUCCGUAGGCGUAAUGCUAACGCGUCUCCCUCCUAAGGAAAAGACUGCGGGUUCGAGUCCCGUACGGAACG,≤ 0.5
5,GUUCCGUAGGCGUAAUGCUAACGCGUUUCCCCCCUAAGGAGAAGACUGCGGGUUCGAGUCCCGUAGGGAUCG,≤ 0.5
6,GUUCCGUAGGCGACAAGGUAACGCGUCUCCCUCCUAAGGAGAAGACUGCGGGUUCGAGUCCCAUACAGAACG,≤ 0.5
7,GUUCCGUAGGCGACAUGGUAACGCGUCUCCCUCCUAAGGAGAAGACUGCGGGUUCCAGUCCCGUACGGAACG,≤ 0.5
8,GUUCCGUACGCGUAAUGGUAACGCGUCUCCCUCCUAAAGCGAAGACUGCGGGUUCGAGUCCCGUACGGAACG,≤ 0.5
9,GUUCCGUAGGCAUAAUGGUAAAGCGUCUCCGUCCUAAGGAGAAGACUGCGGGUUCGAAUCACGUACGGAACG,≤ 0.5
10,GUUCCGUAGGCGUAAUGGUAACACGUCUCCCUCCUAAGGAGAAGACUGCGGGUUCGAGUCCCGUACGGAACG,0.597
11,GUUCCGUAGGCGACACGGUAACGCGUCUCCCUCCUAAGGAGAAGACUGCGGGUUCGAGUCCCGUACGGAACG,≤ 0.5
12,GUUCCGUAGGCGUAAUGGUAACGCAUCUCCCUCCUAAGGCGAAGAUUGCGGGUUCGAGUCCCGUACGGAACG,0.598
13,GUUCCGUAGCCGUAAUGGUUACGCGUCUCCCUCCUAAGGAUAAGACUGCGGGUUCGAGUCCUGUACGCAACG,0.799
14,GUUCCGUAGACGUAAUGGUAACGCGGCUCCCUCCUAAGGAGAAGACUGCGGGUUCGAAUCCCGUACGGAACG,≤ 0.5
15,GUUCCGUAGGCGUAAUGAUAACGCGUCUCCCUCCUAAGGAGAAGACUGCGGGUUCGAGUCCCGUACUGCACG,≤ 0.5
16,GUUCCGUAGGCGCAAUGGUAACGCGUCUCCCUCCUAAGGAGAAGACUGCGGGUUCGAGUCCCGUAUGGAACG,0.607
17,GUUCCGUAGGCGUAAUGGUAACGCGUCUCCCUCCUAAGGAAAAGACUGCGGGUUCGAGUCCCGUACGGUACG,≤ 0.5
18,GUUCCGUAGGCGUAAUGGUAACGCGUCUCCCUCCUAAGGAGAAGACUGCGGCUUCGAGUCCCGUACGGAACG,≤ 0.5
19,GUUCCGUAGGCGUAAUGGUAACGCGUCUCCCUCCUAAGCAGAAGACUGCGGGUUCGAGUCCCGUACGGACCG,0.751

row,Variant,yeast fitness
1,GUUCCGUAGGCGACAAGGUAACGCGUCUCCCUCCUAAGGAGAAGACUGCGGGUUCGAGUCCCGUACAGAACG,0.584
2,GUUCCGUAGGCAUCAUGGUAACGCGUCUCCCUCCUAAGGAGAAGACUGCGGGUUCGUGUCCCGUACCGAACG,≤ 0.5
3,GUUCCGUAGGCGUAAUAGUAACGUGUCUCCCUCCUAAGGAGAAGACUGCGGGUUCGAGUCCCGUACGGAACG,0.95
4,GUUCCGUAGGCGUAAUGGUAACCCGUCUCCCUCCUAAGGAGAAGACUGCGCGUUCGAGUCCGGUACGGAACG,0.727
5,GUUCCGUAGGCGUAAUGGUAACGCAACUCCCUCCUAAGGAGCAGACUGCGGGUUCGAGUCCCGUACGGAACG,≤ 0.5
6,GUUCCGUAGGCGUAAUGGUAACGCGUCUCCCUCCUAAGGAGAAGACUGCGAGUUCGAGUCCCGUACGGAACG,0.63
7,GUUCCGUAGGCGUAAUGCUAACGAGUCUCCCCCCUAAGGAGAAGACUGCGGGUUCGAGUCCCGCGCGGAACG,≤ 0.5
8,GUUCCGUAGGCGUAAUGCUAACGCCUCUCCCUCCUAAGGAGAAGACUGCGGGUUCGAGUCCCGUACGGAACG,≤ 0.5
9,GUUCCGUAGGCGUAAUGGUAACGCCUCUCCCUCCAAAGGAGAAGACUGCGGGUUCGAGUCCCGUACGGAACG,≤ 0.5
10,GUUCCGUAGGCGUAAUGCUAACGCGUUUCCCUCCUAAGGAGAAGACUGCGCGUUAGAGUCCUGUUCGGUACG,0.647
11,GUUCCGUAGCCGUAAUGGUUACGCGUCUCCCUCCUAAGGAUAAGACUGCGCGUUCGAGUCCCGUACGGAACG,≤ 0.5
12,GUUCCGUAGGCGUAAUGCUAACGCCUCUCCCUCCUAAGGAGAAGACUGCGGGUUCGUGUUACGUACGGAACG,≤ 0.5
13,GUUCCGUAGGCGUAAUGGUAACGCGACUACCUCCUAAGGAGAAGACUGCGGGUUCGAGUCCCGUCCGGACCG,≤ 0.5
14,GUUCCGUAGGCGUAAUGGGAAUGCGUCUCCCUCCUAAGGAGAAGACUGCGGGUUCGAAUCCCGUACGGAACG,0.568
15,GUUCCGUAGGCGUAAUAGUAAUGUGUCCCCCUCCUAAGGAGAAGACUGCGGGUGCGCGUCCUGUACGGAACG,≤ 0.5
16,GUUCCGUAGGCGUAAUGGUAACGCCUCUCCCUCCUACGGAGAAGACUGCGGGUUCGAGUCCCGUAUGGAACG,≤ 0.5
17,GUUCCGUAGGCGUAAUGGUAACGCGUCUCCCUCCUAAGGAGAAGACUGCCGGUUCAAGUCCCGUACGGAACG,≤ 0.5
18,GUUCCGUAGGCGUAAUGAUAACGCGUCUCGCUCCUAAGGCGAAGACCGCGGAUUCGAGUCCCGUACGGAACG,≤ 0.5
19,GUUCCGUAGGCGUAAUGGUAACGCGUCUCCCUCCUAAGGAGAAGACUGCGGGUUCGAAUCCCGUACGGAACG,0.771
